According to ChEMBL document CHEMBL1149758, “N-[2-(5,5-dimethyl-1,3-dioxane-2-yl)ethyl]amino acids: their synthesis, anti-inflammatory evaluation and QSAR analysis” (Eur J Med Chem, 2008):
The source made the active and inactive calls. The calls are words filed in the database; no cut-off is given here.

What follows are compounds tested on Mus musculus (assay: Antiinflammatory activity against xylene-induced ear edema in ICR mouse at 20 mg/kg, po).
Type: functional, organism-based
Set-up: dose 20 mg/kg
Method in brief: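 Mice dosed orally with compound suspended in CMC (2.0 mg/mL), vehicle group given CMC, aspirin in CMC as positive control; 30 min later 0.03 mL xylene applied to both surfaces of right ear, left ear untreated. After 2 h mice killed, 7 mm ear punches weighed; edema = right minus left section weight, expressed as % inhibition. n = 11; ANOVA, p < 0.05.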

**Q.** Which Activity does the source give for `CC1(C)COC(CCN[C@@H](Cc2ccccc2)C(=O)O)OC1` here?
**A.** Active

**Q.** `CC1(C)COC(CCN[C@@H](CCCNC(=N)N)C(=O)O)OC1` was tested. Which Activity did it give?
**A.** Active

**Q.** Which Activity does the source give for `C[C@H](NCCC1OCC(C)(C)CO1)C(=O)O` here?
**A.** Active

**Q.** How did the Activity turn out when `CC1(C)COC(CCN[C@@H](CCC(N)=O)C(=O)O)OC1` was run?
**A.** Active

**Q.** For `CC(C)[C@H](NCCC1OCC(C)(C)CO1)C(=O)O`, which Activity is on record?
**A.** Active

**Q.** `CC1(C)COC(CCN[C@@H](Cc2ccc(O)cc2)C(=O)O)OC1` was tested. Which Activity did it give?
**A.** Active

**Q.** `CC1(C)COC(CCN[C@@H](CC(=O)O)C(=O)O)OC1` was tested. Which Activity did it give?
**A.** Active

**Q.** `CC1(C)COC(CCN2CCC[C@H]2C(=O)O)OC1` was tested. Which Activity did it give?
**A.** Active

**Q.** How did the Activity turn out when `C[C@@H](O)[C@H](NCCC1OCC(C)(C)CO1)C(=O)O` was run?
**A.** Active

**Q.** With `CC1(C)COC(CCNCC(=O)O)OC1` as the compound, how does the Activity read?
**A.** Active

**Q.** Which Activity does the source give for `CC1(C)COC(CCN[C@@H](CCCCN)C(=O)O)OC1` here?
**A.** Active

**Q.** With `CC1(C)COC(CCN[C@@H](CO)C(=O)O)OC1` as the compound, how does the Activity read?
**A.** Active

**Q.** Which Activity does the source give for `CC1(C)COC(CCN[C@@H](Cc2c[nH]c3ccccc23)C(=O)O)OC1` here?
**A.** Active

**Q.** With `CSCC[C@H](NCCC1OCC(C)(C)CO1)C(=O)O` as the compound, how does the Activity read?
**A.** Active

**Q.** `CC1(C)COC(CCN[C@@H](CCC(=O)O)C(=O)O)OC1` was tested. Which Activity did it give?
**A.** Active

**Q.** With `CC[C@H](C)[C@H](NCCC1OCC(C)(C)CO1)C(=O)O` as the compound, how does the Activity read?
**A.** Active

**Q.** For `CC1(C)COC(CCN[C@@H](Cc2c[nH]cn2)C(=O)O)OC1`, which Activity is on record?
**A.** Active

**Q.** Which Activity does the source give for `CC1(C)COC(CCN[C@@H](CC(N)=O)C(=O)O)OC1` here?
**A.** Active

**Q.** For `CC(C)C[C@H](NCCC1OCC(C)(C)CO1)C(=O)O`, which Activity is on record?
**A.** Active
